ABHD5-PLIN5 inh: ABHD5-PLIN5 interaction inhibitors, primary screen, cell lysate, split luciferase complementation, luminescence; Perilipin-5 (Homo sapiens) + 1-acylglycerol-3-phosphate O-acyltransferase ABHD5 (Homo …; Split G. princeps luciferase complementation, 4 h; inhibition, % at 4 µM; hit rate 0.78% among 360,000;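 active means inhibition above the mean inhibition across every tested compound plus 3 SD, cut at about 22% in these data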;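 further: 0% = DMSO only wells and the 100% control is not disclosed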
PRMT1 FP inh: PRMT1 methyltransferase inhibitors, primary screen, biochemical, fluorescence polarization | Protein arginine N-methyltransferase 1 (Homo sapiens), Q99873 | recombinant PRMT1, activity-based probe fluorescence polarization | inhibition, % at 2.79 µM | hit rate 1.3% among 370,000 | AID 652257, 2013;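 active means inhibition above about 21% made by adding two undisclosed values, limit read from the data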
Target sequence (Q99873 whole entry, looked up): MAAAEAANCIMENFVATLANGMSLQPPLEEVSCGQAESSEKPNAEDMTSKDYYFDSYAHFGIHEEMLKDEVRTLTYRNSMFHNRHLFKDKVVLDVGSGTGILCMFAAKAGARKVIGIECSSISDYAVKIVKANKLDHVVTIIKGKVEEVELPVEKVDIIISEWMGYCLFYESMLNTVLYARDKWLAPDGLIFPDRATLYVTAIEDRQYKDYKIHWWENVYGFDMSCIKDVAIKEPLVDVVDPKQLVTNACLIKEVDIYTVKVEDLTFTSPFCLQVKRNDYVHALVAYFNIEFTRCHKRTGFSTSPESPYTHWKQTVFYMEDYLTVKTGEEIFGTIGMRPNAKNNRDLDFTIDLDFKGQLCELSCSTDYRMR
LEDGF integ inh: blockers of LEDGF/p75-dependent integrase strand transfer – biochemical, TR-FRET, high throughput, primary screen. HIV-1 integrase (with human LEDGF/p75). TR-FRET IN-LEDGF/p75 DNA integration, Eu/Cy5. inhibition, % at 3.7 µM. hit rate 0.64% among 370,000;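 active means inhibition above the screen-wide mean plus 3 SD, cut at about 13% in these data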;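 further: signal is the Cy5 over europium emission ratio at 671 and 618 nm; 0% = plate median of compound wells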
MBD2 DNA inh: inhibitors of MBD2 binding to methylated DNA, primary screen, biochemical, TR-FRET, DNA-binding domain, human | MBD2 binding to methylated oligonucleotide | Methyl-CpG-binding domain protein 2 (Homo sapiens), Q9UBB5 | hit rate 0.31% among 370,000 | AID 686964, 2013 | inhibition, % at 4.4 µM; in the data active means inhibition above about 13%
UHRF1 binding: UHRF1 methylated DNA binding inhibitors, primary screen, counter-screen for MBD2 inhibitor project, biochemical, TR-FRET, human UHRF1, single concentration | UHRF1 binding to methylated oligo | inhibition, % at 4.4 µM | hit rate 0.75% among 370,000; in the data active means inhibition above about 21%;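 further: UHRF1 SRA domain binding a hemimethylated CpG hairpin DNA probe; 0% = median of test compound wells and 100% = reference inhibitor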
RBBP9 inh: human RBBP9 inhibitors, primary screen, biochemical, fluorescence polarization, FP-Rh probe, HTS; Serine hydrolase RBBP9 (Homo sapiens), O75884; recombinant RBBP9; inhibition, % at 7.94 µM; hit rate 0.2% among 220,000; AID 1515, 2009;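 active means inhibition above the campaign mean of all tested compounds plus 3 SD, cut at about 14% in these data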;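 further: plate controls were DMSO wells with RBBP9 for no effect and wells lacking RBBP9 protein for full effect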
Target sequence (O75884 whole entry, looked up): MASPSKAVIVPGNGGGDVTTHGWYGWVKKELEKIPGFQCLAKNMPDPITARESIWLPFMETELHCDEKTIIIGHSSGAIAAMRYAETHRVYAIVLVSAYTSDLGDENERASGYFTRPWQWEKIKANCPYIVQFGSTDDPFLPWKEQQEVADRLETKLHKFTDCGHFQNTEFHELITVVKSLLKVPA
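System: RBBP9 protein / Quantity: 2.5 µM RBBP9 dispensing solution, before mixing / Also added: Serine-hydrolase probe FP-Rh, 375 nM pre-mixing / Dosing: 7.94 µM single dose, 0.794% DMSO / Timing: enzyme-compound preincubation 30 min, then probe labeling 45 min, 25 °C / Signal: FP readout at 525/598 nm / Controls: DMSO-treated enzyme wells and wells lacking RBBP9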
IN multimer act: HIV-1 IN multimer formation enhancers, counter-screen for LEDGF/p75 integration inhibitor project, biochemical, TR-FRET; activation, % at 7.7 µM; AID 1053131, 2014; hit rate 17% among 2,000; shares compounds with LEDGF integ inh; TR-FRET HIV-1 integrase multimerization; in the data active means activation above about 8.9%
TR-FRET interf: TR-FRET optical interference artefacts, confirmation, artefact control for LEDGF/p75-dependent integration inhibitor project, biochemical, HIV-1 IN multimerization; shares compounds with LEDGF integ inh; TR-FRET optical interference counterscreen; inhibition, % at 7.7 µM; 2,000 tested, under 10 active; AID 1053135, 2014;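 active means inhibition above the mean over all tested compounds plus 3 SD, which no compound reached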;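 further: 0% = integrase with antibodies and DMSO and 100% = antibodies without integrase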
IN-LEDGF confirm: inhibitors of HIV-1 IN-LEDGF/p75 DNA integration, confirmation, biochemical, TR-FRET; shares compounds with LEDGF integ inh; inhibition, % at 3.7 µM; AID 1053136, 2014; TR-FRET LEDGF/p75-dependent HIV-1 integration; hit rate 36% among 2,000; in the data active means inhibition above about 14%
* hit, by the source's call; . = not tested or not shown. The list is not random: actives were taken first. Their share in the collection is about 3.1%.

SMILES	ABHD5-PLIN5 inh	PRMT1 FP inh	LEDGF integ inh	MBD2 DNA inh	UHRF1 binding	RBBP9 inh	IN multimer act	TR-FRET interf	IN-LEDGF confirm
O=C1C=CC(=O)N1c1ccc(Nc2ccccc2)cc1	13	11	6	-8	-3	.	.	.	.
CN1/C(=C\C=O)C(C)(C)c2ccccc21	-7	-1	1	-1	0	-10	.	.	.
CCOc1cccc(-c2cc(=O)[nH][nH]2)c1	-55	1	29*	2	0	-7	2	-6	4
COc1ccc(OC)c(/C=C/c2ccnc3ccccc23)c1	2	-1	25*	-3	4	.	1	-4	-10
C[C@@H]1O[C@@H](O[C@@H]2[C@@H](O)[C@H](OCCc3ccc(O)c(O)c3)O[C@H](CO)[C@H]2OC(=O)/C=C/c2ccc(O)c(O)c2)[C@H](O)[C@H](O)[C@H]1O	1	25*	87*	5	9	.	37*	-184	88*
CCOC(=O)[C@@]12CCC3=C1N(CCC3)C(=O)[C@H](CC(=O)NCc1cccs1)C2	.	1	-3	0	0	.	.	.	.
O=C1CC(N2CCOCC2)C(=O)N1Cc1ccc(N2CCCC2=O)cc1 (stereo not drawn)	-1	14	4	1	6	-7	.	.	.
CC(=O)Nc1ccc(Nc2ccc3c4c(cc(=O)n3C)-c3ccccc3C(=O)c24)cc1	2	7	-8	1	11	4	.	.	.
Nn1cnnc1N/N=C/c1cccc(Cl)c1Cl	-39	4	56*	2	7	.	1	-3	-2
NNC(=O)c1cccnc1Oc1ccccc1	-3	-5	-2	6	-2	-5	.	.	.
CCn1c(-c2ccccc2)csc1=Nc1ccc(O)cc1	3	4	2	8	0	1	.	.	.
CN(C(=O)[C@@H](C1CC1)[C@@H](O)c1ccc2ccccc2c1)c1ccccc1	.	-5	4	-9	-2	.	.	.	.
CC(C)CN=Cc1c(O)c([N+](=O)[O-])cc2oc3c(c12)CCCC3	13	10	49*	-14	-13	3	0	1	66*
O=C(/C=C/c1ccc(O)cc1)c1ccc(NC2=C(N3CCCCC3)C(=O)c3ccccc3C2=O)cc1	1	8	15*	-5	9	-8	4	-13	30*
O=C(Cn1cnc([N+](=O)[O-])n1)c1ccc(O)c(O)c1	0	11	40*	5	14	.	9.9*	-35	22*
Cc1cc(-c2csc(NC(=O)c3ccc(=O)[nH]c3)n2)c(C)n1Cc1ccccc1	4	10	17*	7	1	-8	6	-29	26*
O=Cc1ccc(-c2cccc(C(=O)O)c2)o1	-2	7	-3	-1	8	-3	.	.	.
O=S(=O)(c1ccc(NC(=S)N/N=C/c2ccc(O)c(O)c2)cc1)N1CCOCC1	5	0	18*	0	12	-12	1	-6	14*
O=C(/C=C/c1cccnc1)c1ccccc1O	13	-1	0	-2	-1	0	.	.	.
O=C(c1cccc(F)c1F)N1CCCC(c2nc(-c3cccs3)no2)C1 (stereo not drawn)	.	4	0	2	-1	.	.	.	.
COC(=O)CCC[C@H](C)[C@@H](NS(=O)(=O)c1ccc(C)cc1)C(C)(C)C	.	6	40*	9	1	.	0	-2	-5
CCCC#Cc1ccc(CC[C@H]2O[C@H]3CC[C@H](CO)O[C@H]3C[C@H]2NC(=O)CN2CCOCC2)cc1	.	-7	6	4	6	.	.	.	.
COc1cccc(NC(=O)Nc2nc3ncccn3c2-c2ccc(C)cc2)c1	.	1	-1	4	-2	.	.	.	.
COc1cc(/C=N/Nc2ccccc2[N+](=O)[O-])cc(OC)c1O	15	4	-5	-8	-6	11	.	.	.
C=CC(=O)NN(C)c1ncc(C(F)(F)F)cc1Cl	3	-2	-2	5	4	5	.	.	.
SMILES	ABHD5-PLIN5 inh	PRMT1 FP inh	LEDGF integ inh	MBD2 DNA inh	UHRF1 binding	RBBP9 inh	IN multimer act	TR-FRET interf	IN-LEDGF confirm
Cc1ccc(S(=O)(=O)N2CC3(COC(C)(C)OC3)C[C@H]2CON2C(C)(C)CCCC2(C)C)cc1	.	1	-1	1	3	.	.	.	.
CC(=O)N1CCn2c3c(c(=O)c4cc(C)ccc42)CCC31 (stereo not drawn)	-33	5	20*	-7	-1	2	0	-1	23*
COc1ccc(-c2ccc(-c3nc4ccc(C)cn4c3NC3CCCCC3)cc2OC)cc1	-4	-1	3	0	-1	.	.	.	.
CC(C)C(=O)Nc1ccc2c(c1)nc(CCN1CCN(C)CC1)n2C	2	-2	13*	0	5	8	0	2	-3
Cn1c(NC(=O)c2ccco2)cc(=O)n(C)c1=O	4	2	24*	-4	-3	-5	0	-1	-4
O=C(O)c1ccc(S(=O)(=O)c2ccccc2C(=O)O)c([N+](=O)[O-])c1	3	4	2	4	2	.	.	.	.
O=C(NCCCO)c1ccc(CSc2nc3ccccc3[nH]2)cc1	5	2	17*	5	1	-7	0	0	-5
Cc1ccc(-n2c(SCc3cccc4ccccc34)nnc2-c2ccccn2)cc1	.	-8	3	-4	0	.	.	.	.
C=CCn1c(N)c(C(=O)Nc2ccccc2)c2nc3ccccc3nc21	-15	1	21*	-5	-9	-5	2	-7	0
C[C@@H]1CCCN1c1cccc2c1S(=O)(=O)N1CC[C@@H](C1)O2	.	7	-2	-5	4	.	.	.	.
